Assay results: ChEMBL document CHEMBL4354873, “Rationally Designed Small-Molecule Inhibitors Targeting an Unconventional Pocket on the TLR8 Protein-Protein Interface” (J Med Chem, 2020)
Calls of active or inactive are those of the source. The rule behind the calls is not given here.

What was measured:
[1] = Cytotoxicity against HEK-Blue cells expressing human TLR8 assessed as reduction in cell viability up to 100 uM measured after 24 hrs by CCK8 assay; format: cell-based
Method in brief: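 CCK-8 viability: compounds incubated 24 h at 37 °C with HEK-Blue TLR8 cells (4 × 10⁴ cells/well) or PBMCs (3 × 10⁶ cells/mL). CCK-8 was added at 1:10 for up to 2 h, then absorbance read at 450 nm. Values normalized to untreated cells as 100% survival.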

Toll-like receptor 8 = target: T1, Toll-like receptor 8 (Homo sapiens, UniProt Q9NR97); experiment: Binding affinity to human TLR8 ectodomain by isothermal titration calorimetry
T1 sequence (Q9NR97 whole entry): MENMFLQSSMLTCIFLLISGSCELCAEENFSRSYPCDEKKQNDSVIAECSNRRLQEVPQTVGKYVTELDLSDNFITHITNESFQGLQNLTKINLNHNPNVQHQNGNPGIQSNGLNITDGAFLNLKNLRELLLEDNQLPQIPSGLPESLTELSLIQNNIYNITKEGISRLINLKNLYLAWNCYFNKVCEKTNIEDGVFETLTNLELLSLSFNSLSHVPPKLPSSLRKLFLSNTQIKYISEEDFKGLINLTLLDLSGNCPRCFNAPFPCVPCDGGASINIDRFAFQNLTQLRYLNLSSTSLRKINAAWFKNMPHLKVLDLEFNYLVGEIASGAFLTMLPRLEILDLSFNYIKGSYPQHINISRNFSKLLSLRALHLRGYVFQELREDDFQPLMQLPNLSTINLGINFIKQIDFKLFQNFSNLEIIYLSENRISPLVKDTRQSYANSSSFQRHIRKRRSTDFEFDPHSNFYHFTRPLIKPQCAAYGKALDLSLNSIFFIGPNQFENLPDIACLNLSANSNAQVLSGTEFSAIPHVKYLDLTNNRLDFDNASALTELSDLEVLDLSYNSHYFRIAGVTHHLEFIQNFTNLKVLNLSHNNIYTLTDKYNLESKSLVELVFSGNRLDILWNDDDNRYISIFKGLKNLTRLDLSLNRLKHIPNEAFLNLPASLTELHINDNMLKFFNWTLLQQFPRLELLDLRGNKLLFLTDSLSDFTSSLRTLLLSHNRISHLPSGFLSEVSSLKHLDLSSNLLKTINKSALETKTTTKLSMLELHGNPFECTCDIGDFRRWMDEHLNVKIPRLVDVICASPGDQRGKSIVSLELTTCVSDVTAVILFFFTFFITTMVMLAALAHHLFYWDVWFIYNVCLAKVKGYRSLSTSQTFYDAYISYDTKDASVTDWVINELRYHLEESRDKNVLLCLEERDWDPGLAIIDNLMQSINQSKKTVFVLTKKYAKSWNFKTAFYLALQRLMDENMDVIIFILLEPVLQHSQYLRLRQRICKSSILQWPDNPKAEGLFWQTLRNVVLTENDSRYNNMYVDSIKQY
Method in brief: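 ITC at 298 K in 25 mM MES pH 5.5, 0.20 M NaCl, 5% DMSO. The protein was the human TLR8 ectodomain (residues 27–827). 100 µM compound was titrated into 10 µM hTLR8 as one 0.4 µL injection followed by 18 × 2 µL injections, 120 s apart. Integrated peaks were fitted for Kd.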

[2] = target: T2, Toll-like receptor 8 (Homo sapiens) (UniProt Q9NR97); experiment: Inhibition of TLR8 in human monocytes assessed as reduction in R848-induced p65 nuclear translocation up to 5 uM measured after 2 hrs by Western blot analysis; format: cell-based
T2 sequence (whole entry): T1 sequence (Q9NR97 whole entry)
Method in brief: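 Monocyte cell lines, 2 × 10⁶/well, differentiated with PMA 100 ng/mL for 24 h. After washes, cells in unsupplemented RPMI received R848 1 µg/mL with varying compound concentrations for 2 h. Nuclear/cytoplasmic fractions extracted and resolved on 10% SDS-PAGE. Blots probed for p65, TRAF3 and p-IRAK4 (1:1000); lamin A/C (nuclear) and β-actin (cytoplasmic) as loading controls.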

[3] = target: T3, Toll-like receptor 7 (Homo sapiens) (UniProt Q9NYK1); experiment: Inhibition of human TLR7 expressed in HEK-Blue cells assessed as inhibition of R848-induced NF-kappaB activation at 20 uM measured after 24 hrs by quanti-blue based SEAP reporter gene assay; format: cell-based
T3 sequence (whole entry): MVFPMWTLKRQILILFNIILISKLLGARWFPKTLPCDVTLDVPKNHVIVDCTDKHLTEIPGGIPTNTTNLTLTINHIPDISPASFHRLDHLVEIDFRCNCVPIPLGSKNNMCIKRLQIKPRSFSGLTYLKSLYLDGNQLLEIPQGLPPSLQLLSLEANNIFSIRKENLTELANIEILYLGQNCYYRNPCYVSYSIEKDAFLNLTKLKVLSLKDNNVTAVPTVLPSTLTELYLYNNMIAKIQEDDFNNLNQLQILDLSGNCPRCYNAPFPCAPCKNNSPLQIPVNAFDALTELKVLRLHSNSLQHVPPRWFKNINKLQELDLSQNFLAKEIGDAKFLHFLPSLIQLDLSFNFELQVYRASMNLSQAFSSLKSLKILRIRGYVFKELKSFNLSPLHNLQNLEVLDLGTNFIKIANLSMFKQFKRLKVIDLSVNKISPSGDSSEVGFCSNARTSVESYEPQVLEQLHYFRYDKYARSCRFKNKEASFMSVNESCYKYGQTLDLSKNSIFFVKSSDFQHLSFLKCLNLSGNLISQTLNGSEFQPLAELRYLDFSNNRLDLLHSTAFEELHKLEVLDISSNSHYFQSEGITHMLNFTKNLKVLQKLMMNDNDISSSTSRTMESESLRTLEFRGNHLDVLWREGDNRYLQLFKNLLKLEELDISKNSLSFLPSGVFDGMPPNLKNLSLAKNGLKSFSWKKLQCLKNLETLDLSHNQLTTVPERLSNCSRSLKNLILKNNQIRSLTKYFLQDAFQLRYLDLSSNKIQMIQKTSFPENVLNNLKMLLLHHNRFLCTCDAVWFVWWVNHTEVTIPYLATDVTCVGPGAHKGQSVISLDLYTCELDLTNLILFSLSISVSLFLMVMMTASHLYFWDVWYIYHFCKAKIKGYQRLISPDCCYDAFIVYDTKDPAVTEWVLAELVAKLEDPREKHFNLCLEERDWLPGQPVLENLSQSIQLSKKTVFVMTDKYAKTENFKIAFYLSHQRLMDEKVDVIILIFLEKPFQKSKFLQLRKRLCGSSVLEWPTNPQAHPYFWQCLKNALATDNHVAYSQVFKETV
Method in brief: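 HEK-Blue SEAP format: 4 × 10⁴ cells/well in DMEM with ligand plus compound, 24 h at 37 °C. Supernatant mixed with QUANTI-Blue up to 1 h, then A620 read. Ligands: Pam3CSK4 100 ng/mL (TLR1/2), Pam2CSK4 100 ng/mL (TLR2/6), poly(I:C) 5 µg/mL (TLR3), LPS 20 ng/mL (TLR4), flagellin 50 ng/mL (TLR5), R848 1 µg/mL (TLR7), R848 2 µg/mL (TLR8), ODN2006 0.5 µM (TLR9). Mean ± s.d.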

## CSc1nnc(CCCO)n1-c1cc(C)c(C)c(C)c1
[1]
  Activity: Non-Toxic
Toll-like receptor 8
  Kd: 225 nM
[2]
  inhibition: Active
[3]
  inhibition: inactive
